From PMC8725320 (Biochimica et biophysica acta. Bioenergetics, 2021)
Where “and” joins values, the source holds several entries; their conditions need not be identical. Equal entries are not always repeated. Where two headings read alike, the source gives them in different places.

Key:
[1] = test system: Oxidative Phosphorylation; type: biochemical, mouse
Outline: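 Mouse liver, kidney, heart and skeletal muscle mitochondria were isolated and diluted in mannitol–sucrose buffer. Run at 25°C in KCl/MOPS medium at pH 7.0 with 5 mM MgCl2, 10 mM phosphate, 20 μM AP5A, luciferin and luciferase. Eight ADP levels from 0 to 125 μM; start with 10 mM glutamate + 10 mM succinate. Luminescence read each minute for 7–10 min against ATP standards; at least duplicate. ADP3− computed from ΣADP.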

Creatine Kinase = type: biochemical, mouse; settings: 10 mM phosphocreatine, 20 μM AP5A, mean
Outline: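 Creatine kinase pathway in isolated mouse tissue mitochondria. Started by adding 10 mM phosphocreatine, with 20 μM AP5A to block AK. Run at 25°C in pH 7.0 medium with 100 mM KCl, 50 mM MOPS, 5 mM MgCl2, 10 mM phosphate, D-luciferin and luciferase. ADP at eight concentrations from 0 to 125 μM. Luminescence read each minute over 7–10 min against ATP standard curves; at least duplicate.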

[2] = test system: Oxidative Phosphorylation; assay: Polarography; type: biochemical; settings: mouse skeletal muscle mitochondria, five preparations, creatine kinase clamp, 5 mM ATP, 37°C
Outline: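 Mouse skeletal muscle mitochondria from five preparations, resuspended in mannitol-sucrose buffer, oxidised 10 mM glutamate + 10 mM succinate at 37°C. O2 consumption was recorded continuously. Steady-state ADP was clamped over a range by varying the phosphocreatine/creatine ratio, with 5 mM ATP and saturating creatine kinase. K0.5 was expressed as total ADP and as ADP3−.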

[3] = target: adenine nucleotide translocase (ANT); settings: read-out: ANT-ADP dissociation constant, KdADP^3−; free ion ADP^3−; cited from earlier work
[4] = test system: Oxidative Phosphorylation; settings: cited from earlier work
Adenylate Kinase = Adenylate Kinase (Mus musculus, UniProt Q9WTP6); type: biochemical
[5] = test system: Oxidative Phosphorylation; type: biochemical; settings: human skeletal muscle mitochondria, glutamate + succinate, 20 μM AP5A, mean
Outline: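 Isolated human skeletal muscle mitochondria, diluted in mannitol–sucrose buffer. Firefly luciferase ATP-accumulation assay at 25°C in KCl/MOPS medium at pH 7.0 with 5 mM MgCl2, 10 mM phosphate, glucose, EGTA, DTT and 0.2 g% BSA, plus 20 μM AP5A. ADP at eight levels from 0 to 125 μM (ΣADP). Started with 10 mM glutamate + 10 mM succinate. RLU read per minute over 7–10 min; at least duplicate.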

[6] = target: adenine nucleotide translocase (ANT); assay: Carboxyatractyloside titration of OxPhos with Easson-Stedman analysis; type: biochemical; settings: read-out: CAT-ANT Kd; human skeletal muscle mitochondria; Easson-Stedman equation; low [ADP] 6.25 and/or 12.5 μM; n=27
Outline: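 Human skeletal muscle mitochondria, oxidising glutamate + succinate, were mixed with reaction mix containing 20 μM AP5A, one ADP level (6.25, 12.5 or 25 μM) and one of eight CAT levels (0–5.0 nM). After 5 min for binding, substrate was added to start the reaction. ATP output was followed by luciferase light at 25°C, at least in duplicate. The Easson-Steadman equation gave Kd and ANT concentration.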

[7] = mouse heart mitochondria, glutamate + succinate, 20 μM AP5A, mean
[8] = mouse kidney mitochondria, glutamate + succinate, 20 μM AP5A, mean
[9] = mouse liver mitochondria, glutamate + succinate, 20 μM AP5A, mean
[10] = mouse skeletal muscle mitochondria, glutamate + succinate, 20 μM AP5A, mean
[11] = mouse skeletal muscle mitochondria
[12] = mouse heart mitochondria, no AP5A, mean
[13] = mouse kidney mitochondria, no AP5A, mean
[14] = mouse skeletal muscle mitochondria, no AP5A, mean

Nc1ncnc2c1ncn2[C@@H]1O[C@H](COP(=O)(O)OP(=O)(O)O)[C@@H](O)[C@H]1O [ADP]
K0.5ADP^3− for OxPhos, heart ([1]; mouse heart mitochondria, free ion ADP^3− calculated from ΣADP): 1.9 μM and ~ 1.9 μM
Vmax, Oxidative Phosphorylation, Heart [1, 7]: 242.4 nmol ATP min^−1 mg^−1
nH (Hill exponent), Oxidative Phosphorylation, Heart [1, 7]: 1.35
K0.5ADP^3− for OxPhos, kidney ([1]; mouse kidney mitochondria, free ion ADP^3− calculated from ΣADP): 1.9 μM and ~ 1.9 μM
Vmax, Oxidative Phosphorylation, Kidney [1, 8]: 109.9 nmol ATP min^−1 mg^−1
nH (Hill exponent), Oxidative Phosphorylation, Kidney [1, 8]: 1.45
K0.5ADP, Oxidative Phosphorylation, Liver ([1]; mouse liver mitochondria, glutamate + succinate 10 mM + 10 mM, 20 μM AP5A, 25°C, pH 7.0, ΣADP, mean): 22.3 µM
Vmax, Oxidative Phosphorylation, Liver [1, 9]: 59.9 nmol ATP min^−1 mg^−1
nH (Hill exponent), Oxidative Phosphorylation, Liver [1, 9]: 1.33
K0.5ADP^3−, Luciferase ([1]; mouse skeletal muscle mitochondria, same five preparations, 25°C, free ion ADP^3−): 1.9 ± 0.1 μM and 1.9 ^* μM
K0.5ADP (ΣADP), Luciferase ([1]; mouse skeletal muscle mitochondria, same five preparations, 25°C, glutamate + succinate): 11.9 ± 0.6 µM and 11.9 µM
K0.5ADP^3− for OxPhos, skeletal muscle ([1]; mouse skeletal muscle mitochondria, free ion ADP^3− calculated from ΣADP): 1.9 μM and ~ 1.9 μM
K0.5ADP, Oxidative Phosphorylation, Muscle ([1]; mouse skeletal muscle mitochondria, glutamate + succinate, 20 μM AP5A, 25°C, pH 7.0, ΣADP, mean): 11.9 µM
Vmax, Oxidative Phosphorylation, Muscle [1, 10]: 553.5 nmol ATP min^−1 mg^−1
nH (Hill exponent), Oxidative Phosphorylation, Muscle [1, 10]: 1.19
K0.5ADP, Creatine Kinase, Heart (Creatine Kinase; mouse heart mitochondria, 25°C, pH 7.0): 24.4 µM
Vmax, Creatine Kinase, Heart (Creatine Kinase; mouse heart mitochondria): 273.9 nmol ATP min^−1 mg^−1
nH (Hill exponent), Creatine Kinase, Heart (Creatine Kinase; mouse heart mitochondria): 1.00
K0.5ADP, Creatine Kinase, Kidney (Creatine Kinase; mouse kidney mitochondria, 25°C, pH 7.0): 37.8 µM
Vmax, Creatine Kinase, Kidney (Creatine Kinase; mouse kidney mitochondria): 28.7 nmol ATP min^−1 mg^−1
nH (Hill exponent), Creatine Kinase, Kidney (Creatine Kinase; mouse kidney mitochondria): 1.00
K0.5ADP, Creatine Kinase, Muscle (Creatine Kinase; mouse skeletal muscle mitochondria, 25°C, pH 7.0): 36.3 µM
Vmax, Creatine Kinase, Muscle (Creatine Kinase; [11]): 944.2 nmol ATP min^−1 mg^−1
nH (Hill exponent), Creatine Kinase, Muscle (Creatine Kinase; [11]): 1.07
K0.5ADP^3−, Polarography ([2]; free ion ADP^3−): 4.4 ± 0.4 µM and 4.4 µM
K0.5ADP (ΣADP), Polarography ([2]; glutamate + succinate): 13.1 ± 1.3 µM and 13.1 µM
Kd [3]: ~4000 nM
Hill exponent, nH, in vivo ([4]; in vivo OxPhos vs [ADP], sigmoidal relationship): ~2.0
OxPhos K0.5ADP in vivo ([4]; intact contracting mammalian skeletal muscle, 31P-MRS): 20 to 40 µM
K0.5ADP, Adenylate Kinase, Heart (Adenylate Kinase; mouse heart mitochondria, no AP5A, 25°C, pH 7.0, mean): 54.9 µM
Vmax, Adenylate Kinase, Heart (Adenylate Kinase; [12]): 30.2 nmol ATP min^−1 mg^−1
nH (Hill exponent), Adenylate Kinase, Heart (Adenylate Kinase; [12]): 1.85
K0.5ADP, Adenylate Kinase, Kidney (Adenylate Kinase; mouse kidney mitochondria, no AP5A, 25°C, pH 7.0, mean): 64.3 µM
Vmax, Adenylate Kinase, Kidney (Adenylate Kinase; [13]): 102.3 nmol ATP min^−1 mg^−1
nH (Hill exponent), Adenylate Kinase, Kidney (Adenylate Kinase; [13]): 1.74
K0.5ADP, Adenylate Kinase, Liver (Adenylate Kinase; mouse liver mitochondria, no AP5A, 25°C, pH 7.0, mean): 84.0 µM
nH (Hill exponent), Adenylate Kinase, Liver (Adenylate Kinase; mouse liver mitochondria, no AP5A, mean): 1.53
K0.5ADP, Adenylate Kinase, Muscle (Adenylate Kinase; mouse skeletal muscle mitochondria, no AP5A, 25°C, pH 7.0, mean): 78.0 µM
Vmax, Adenylate Kinase, Muscle (Adenylate Kinase; [14]): 25.7 nmol ATP min^−1 mg^−1
nH (Hill exponent), Adenylate Kinase, Muscle (Adenylate Kinase; [14]): 1.68
Vmax [5]: 251.9 nmol/min/mg
nH [5]: 1.16
K0.5ADP ([5]; ΣADP): 11.1 ± 0.8 µM and 11.1 µM

Nc1ncnc2c1ncn2[C@@H]1O[C@H](COP(=O)(O)OP(=O)(O)OP(=O)(O)OP(=O)(O)OP(=O)(O)OC[C@H]2O[C@@H](n3cnc4c(N)ncnc43)[C@H](O)[C@@H]2O)[C@@H](O)[C@H]1O [AP5A, diadenosine pentaphosphate, reference compound]
AK activity in the presence of AP5A (Adenylate Kinase; AP5A present at 20 μM, Figure S-8a, S-8b): not detectable

C=C1[C@@H]2CC[C@H]3[C@]4(C)C[C@H](O[C@@H]5O[C@H](CO)[C@@H](OS(=O)(=O)O)[C@H](OS(=O)(=O)O)[C@H]5OC(=O)CC(C)C)CC(C(=O)O)(C(=O)O)[C@H]4CC[C@]3(C2)[C@H]1O [CAT, Carboxyatractyloside]
Kd [6]: 0.048 ± 0.002 nM
